Source: ChEMBL document CHEMBL1165888, “Synthesis and study of antiproliferative activity of novel thienopyrimidines on glioblastoma cells” (Eur J Med Chem, 2010)

The compounds below were run on DBTRG-05MG (assay: Cytotoxicity against human DBTRG-05MG cells after 72 hrs by MTT assay).
Assay type: functional, cell-based
How it was run: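 DBTRG.05-MG cells were grown in RPMI 1640 with 10% heat-inactivated FCS at 37 °C and 5% CO₂. They were seeded at 6×10^3 per well, cultured 72 h, then exposed 72 h to serial dilutions in DMSO (≤1%, ≤200 μM). Viability was read by MTT (0.5 mg/mL, 37 °C), DMSO-solubilized, A570/630, as % of untreated wells. IC50 came from curves; triplicates, mean ± SD.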

SMILES	IC50 [µM]
c1ccc(Nc2ncnc3sc4c(c23)CCCC4)cc1	585
CN(C)c1ncnc2sc3ccccc3c12	138
CN(C)c1ncnc2sc3c(c12)CCCC3	149
c1ccc(Nc2ncnc3sc4ccccc4c23)cc1	109
Cc1ccccc1Nc1ncnc2sc3ccccc3c12	61.8
COc1ccccc1Nc1ncnc2sc3c(c12)CCCC3	571
COc1ccc(Nc2ncnc3sc4c(c23)CCCC4)cc1	152
COc1ccc(Nc2ncnc3sc4ccccc4c23)cc1	117
Cc1ccccc1Nc1ncnc2sc3c(c12)CCCC3	474
COc1ccccc1Nc1ncnc2sc3ccccc3c12	41.2
